These results are taken from ChEMBL document CHEMBL4673366, “Cyclic Phosphopantothenic Acid Prodrugs for Treatment of Pantothenate Kinase-Associated Neurodegeneration” (J Med Chem, 2020).

Calls of active or inactive are those of the source. No cut-off for these calls is given here.

Data set [1] is described as follows: Stability of compound in human plasma assessed as half life. Type of data set: ADME, cell-free.
Data set [2] can be described thus: Effect on free coenzyme A level in C57BL6 mouse brain at 500 mg/kg, po administered as single dose measured after 6 hr UPLC quadrupole-time-of-flight mass spectrometry (Rvb =100%). Format: functional. The procedure, abridged: (§1)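 C57BL6 mice, three per time point, received one oral 500 mg/kg dose of isotopically labeled prodrug, and brains were taken at 0, 1, 6 and 24 h. Brains were homogenized in water (3 mL/g), protein was precipitated with MeOH, and dried supernatant was reconstituted in 10 mM ammonium acetate (pH ~5). Analysis was UPLC-QTOF MS in positive ESI, scoring labeled CoA (+6, +4 amu) as a share of free CoA.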

The test system of data set [3] is IMR-32. In words: Increase in histone H3 acetylation in human IMR-32 PANK2 knockdown cells at 50 uM for 48 hrs by Western blot analysis. Format: functional.
Data set [4] is described as follows: Effect on free coenzyme A level in C57BL6 mouse brain at 500 mg/kg, po administered as single dose measured after 24 hrs UPLC quadrupole-time-of-flight mass spectrometry (Rvb =100%). Format: functional. Summed up: as §1
Data set [5] relates to IMR-32. In words: Decrease in lipid droplet content in human IMR-32 PANK2 knockdown cells at 10 uM for 48 hrs by Nile red staining based inverted microscopic analysis. Type of data set: functional. The procedure, abridged: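 PANK2-knockout neuroblastoma cells were treated for 48 h, then fixed and stained with 100 ng/mL Nile Red. Cells were imaged on an inverted microscope at 60×, and lipid droplet content was quantified by plate fluorimetry. Data are mean ± sd of two biological replicates, each in duplicate; two-tailed paired Student's t-test.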

In data set [6] the test system is IMR-32. Put plainly: Increase in tubulin acetylation in human IMR-32 PANK2 knockdown cells at 50 uM for 48 hrs by Western blot analysis. Format: functional.
The nature of data set [7]: Induction of Coenzyme A regeneration in human IMR-32 PANK2 knockdown cells at 50 uM for 24 hrs by HPLC analysis relative to control. Type of data set: functional. Summed up: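 PANK2-knockout neuroblastoma cells were grown in MEM with 10% FBS and 1 µg/mL puromycin and seeded at 0.2×10⁶ cells/well. After 72 h, they were dosed at 50 µM in DMSO (final 0.1%) at 37 °C. Washed, frozen pellets were reconstituted in ammonium acetate (pH 5.1) with internal standard, and free CoA was measured by LC-MS/MS. Intracellular volume was taken as 2 µL/10⁶ cells; results are fold over vehicle-treated cells.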

Data set [8] is described as follows: Effect on free coenzyme A level in C57BL6 mouse brain at 500 mg/kg, po administered as single dose measured after 1 hr UPLC quadrupole-time-of-flight mass spectrometry (Rvb =100%). Type of data set: functional. Summed up:
as §1

As to `COC(=O)CCNC(=O)[C@@H]1O[P@](=O)(OCOC(=O)c2cncs2)OCC1(C)C` (relative stereo), in data set [1], the half-life was less than 9.6 min.
The same measure, in the same setting: the value for `COC(=O)CCNC(=O)[C@@H]1O[P@@](=O)(OCOC(=O)c2cncs2)OCC1(C)C` (relative stereo) was less than 9.6 min.
For `COC(=O)CCNC(=O)[C@@H]1OP(=O)(OCOC(=O)C(C)(C)C)OCC1(C)C` (mixture of isomers), the results for the Activity in data set [2], in data set [4] and in data set [8] were 92%, 85% and 100%, respectively. The result in data set [3] and in data set [6] was Active. For the same compound, the inhibition result in data set [5] is “Active”. Also, the “fold change (FC)” value in data set [7] was 180.
